Laboratory results published in PMC9896656 (Investigational new drugs, 2022).
Where two headings read alike, the source gives them in different places. Residues, ends and D or L forms follow the SMILES beside them. *: point of attachment. Cbz = O=C(OCc1ccccc1)*

What was measured:
CEM and COLO 205 cells = conditions: 1 mM positive control, 24 h; cell line not stated
[1] = tested on: poly-ubiquitinated proteins in CEM cells; assay: Western blot of poly-ubiquitinated proteins; assay type: cell-based, human; conditions: 8 h, in comparison to COLO 205
Summary of the method: (§1)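 3,000,000 cells per T-25 flask in 10 ml RPMI were treated 8 h at twice the CC50, with MG-132 and 0.3% PEG-400 vehicle controls. Cells were PBS-washed and lysed by boiling 15 min in 2x Laemmli buffer. 100 μg protein was run on 7% SDS-PAGE and transferred to PVDF. Blots were blocked overnight in 5% milk, then probed with mouse anti-ubiquitin (1 h) and HRP anti-mouse (1:10,000, 1 h). ECL imaging and densitometry followed.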

[2] = tested on: poly-ubiquitinated proteins in COLO 205 cells; assay: Western blot of poly-ubiquitinated proteins; assay type: cell-based, human; conditions: COLO 205, 8 h, 2X CC50
Summary of the method: as §1

[3] = tested on: caspase-3/7 in COLO 205 cells; assay: Caspase-3/7 activation; assay type: cell-based, human; conditions: COLO 205, 7.5 h, CC50 and twice the CC50, vs vehicle control (1% DMSO)
COLO 205 = assay: Differential nuclear staining; assay type: cell-based, human; conditions: for CC20: COLO 205, concentration used for cell cycle analysis; for CC50: Homo sapiens
[4] = Differential nuclear staining; assay type: cell-based, human; conditions: human, Hs-27 cells (non-cancerous reference) versus COLO 205 cells
COLO 205 cells [5] = assay: Reactive oxygen species accumulation; assay type: cell-based, human; conditions: COLO 205, 6 h, compared with DMSO-treated cells
[6] = Differential nuclear staining; assay type: cell-based; conditions: human, HS-27 cells (normal foreskin, non-cancer)
Summary of the method: (§2)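 Cells were seeded at 10,000/well in 96-well plates; adherent lines attached overnight. A 0.1–5 μM gradient was applied for 48 h, with 1% DMSO, 1 mM H2O2 and untreated wells. PI and Hoechst 33342 (5 μg/ml each) were added 2 h before reading at 37°C. Wells were imaged to separate dead from total nuclei. CC50 was obtained by linear interpolation of the dose-response. Selectivity index uses Hs-27 as the non-cancer reference.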

[7] = Differential nuclear staining; assay type: cell-based; conditions: human; for selectivity ratio at 48 h: Hs-27 cells (non-cancerous reference) versus MCF-10 A cells; for CC50 at 48 h: MCF-10 A cells (breast epithelial)
Summary of the method: as §2

[8] = Differential nuclear staining; assay type: cell-based; conditions: human, Hs-27 cells (non-cancerous reference) versus HT-29 cells
Summary of the method: as §2

HT-29 = assay: Differential nuclear staining; assay type: cell-based; conditions: Homo sapiens, HT-29, 48 h
Summary of the method: as §2

MM1 S = assay: Differential nuclear staining; assay type: cell-based; conditions: Homo sapiens, MM1.S, 48 h
Summary of the method: as §2

[9] = Differential nuclear staining; assay type: cell-based; conditions: human, Hs-27 cells (non-cancerous reference) versus MM1 S cells
Summary of the method: as §2

PANC-1 = assay: Differential nuclear staining; assay type: cell-based; conditions: Homo sapiens, PANC-1, 48 h
Summary of the method: as §2

[10] = Differential nuclear staining; assay type: cell-based; conditions: human, Hs-27 cells (non-cancerous reference) versus PANC-1 cells
Summary of the method: as §2

U266 = assay: Differential nuclear staining; assay type: cell-based; conditions: Homo sapiens, U-266, 48 h
Summary of the method: as §2

[11] = Differential nuclear staining; assay type: cell-based; conditions: human, Hs-27 cells (non-cancerous reference) versus U266 cells
Summary of the method: as §2

COLO 205 cells [12] = assay: Mitochondrial membrane potential; assay type: cell-based, human; conditions: COLO 205, 6 h, CC50 and twice the CC50, vs untreated and DMSO
[13] = Differential nuclear staining; assay type: cell-based; conditions: human, Hs-27 cells (non-cancerous reference) versus HL-60 cells
Summary of the method: as §2

HL-60 = assay: Differential nuclear staining; assay type: cell-based; conditions: Homo sapiens, HL-60, 48 h
Summary of the method: as §2

COLO 205 cells [14] = assay: Cell cycle profile analysis; assay type: cell-based, human; conditions: COLO 205, CC20, 72 h
RAMOS = assay: Differential nuclear staining; assay type: cell-based; conditions: Homo sapiens, Ramos, 48 h
Summary of the method: as §2

[15] = Differential nuclear staining; assay type: cell-based; conditions: human, Hs-27 cells (non-cancerous reference) versus RAMOS cells
Summary of the method: as §2

MM1 R = assay: Differential nuclear staining; assay type: cell-based; conditions: Homo sapiens, MM.1R, 48 h
Summary of the method: as §2

[16] = Differential nuclear staining; assay type: cell-based; conditions: human, Hs-27 cells (non-cancerous reference) versus MM1 R cells
Summary of the method: as §2

CEM cells [17] = assay: Reactive oxygen species accumulation; assay type: cell-based, human; conditions: 6 h, compared with DMSO-treated cells
COLO 205 cells [18] = assay: Annexin V-FITC/PI apoptosis/necrosis assay; assay type: cell-based, human; conditions: COLO 205, 24 h, 2x CC50, compared to DMSO solvent control
caspase-3/7 in CEM cells = assay: Caspase-3/7 activation; assay type: cell-based, human; conditions: 7.5 h, CC50 and twice the CC50, vs vehicle control (1% DMSO)
[19] = Differential nuclear staining; assay type: cell-based; conditions: human, Hs-27 cells (non-cancerous reference) versus PC-3 cells
Summary of the method: as §2

PC-3 = assay: Differential nuclear staining; assay type: cell-based; conditions: Homo sapiens, PC-3, 48 h
Summary of the method: as §2

[20] = Differential nuclear staining; assay type: cell-based; conditions: human, Hs-27 cells (non-cancerous reference) versus RPMI-8226 cells
Summary of the method: as §2

RPMI-8226 = assay: Differential nuclear staining; assay type: cell-based; conditions: Homo sapiens, RPMI-8226, 48 h
Summary of the method: as §2

CEM cells [21] = assay: Mitochondrial membrane potential; assay type: cell-based, human; conditions: 6 h, CC50 and twice the CC50, vs untreated and DMSO
[22] = Differential nuclear staining; assay type: cell-based; conditions: human
Summary of the method: as §2

MDA-MB-231 = assay: Differential nuclear staining; assay type: cell-based; conditions: Homo sapiens, MDA-MB-231, 48 h
Summary of the method: as §2

CEM cells [23] = assay: Annexin V-FITC/PI apoptosis/necrosis assay; assay type: cell-based, human; conditions: 24 h, 2x CC50, compared to DMSO solvent control
[24] = Differential nuclear staining; assay type: cell-based; conditions: human, CCD-112-CoN cells (non-cancerous colon fibroblasts)
Summary of the method: as §2

CEM = assay: Differential nuclear staining; assay type: cell-based, human; conditions: CEM; concentration used for cell cycle analysis
[25] = Differential nuclear staining; assay type: cell-based, human; conditions: human, Hs-27 cells (non-cancerous reference) versus CEM cells
CEM cells [26] = assay: Cell cycle profile analysis; assay type: cell-based, human; conditions: CC20, 72 h
[27] = COLO 205, 24 h, read-out: 24 h CC50

## OO [H20_2, hydrogen peroxide]
CEM and COLO 205 cells
  percentage of PS externalization: 39%

## CC(C)C[C@@H](C=O)NC(=O)[C@H](CC(C)C)NC(=O)[C@H](CC(C)C)NC(=O)OCc1ccccc1 [MG132, reference compound] (Cbz-Leu-Leu-Leu-aldehyde)
[1]
  proteasome inhibition (poly-ubiquitinated proteins, in words): slight proteasome inhibition
[2]
  accumulation of high molecular weight poly-ubiquitinated proteins (densitometry): 1 fold increase

## O=C1C(=Cc2ccc(F)c(F)c2)CN(C(=O)C(Cl)Cl)CC1=Cc1ccc(F)c(F)c1 [compound 2608, 1-dichloroacetyl – 3,5-bis(3,4-difluorobenzylidene)-4-piperidone]
[3]
  caspase-3/7 activation: significant caspase-3/7 activation
COLO 205
  CC20: 761.6 nM
COLO 205; [27]
  CC50: 1900 nM
COLO 205; COLO 205, 48 h
  CC50: 424 nM
[4]
  selectivity ratio at 48 h: 1.07
COLO 205 cells [5]
  ROS accumulation: Significant ROS
[6]
  CC50 at 48 h: 455 nM
[7]
  selectivity ratio at 48 h: 2.6
  CC50 at 48 h: 175 nM
[8]
  selectivity ratio at 48 h: 2.8
HT-29
  CC50: 162 nM
MM1 S
  CC50: 18.1 nM
[9]
  selectivity ratio at 48 h: 25.1
PANC-1
  CC50: 1130 nM
[10]
  selectivity ratio at 48 h: 0.4
U266
  CC50: 14.4 nM
[11]
  selectivity ratio at 48 h: 31.6
COLO 205 cells [12]
  mitochondrial depolarization: significant mitochondrial depolarization
[13]
  selectivity ratio at 48 h: 7.11
HL-60
  CC50: 64 nM
COLO 205 cells [14]
  DNA fragmentation (sub G0/G1): but not in COLO 205
  cell cycle profile: did not alter the cell cycle profile
RAMOS
  CC50: 95 nM
[15]
  selectivity ratio at 48 h: 4.79
MM1 R
  CC50: 16 nM
[16]
  selectivity ratio at 48 h: 28.4
CEM cells [17]
  ROS accumulation: Significant ROS
[2]
  accumulation of high molecular weight poly-ubiquitinated proteins (densitometry): 0.40 fold increase
COLO 205 cells [18]
  PS externalization (Annexin V-FITC positive cells): significant PS externalization
caspase-3/7 in CEM cells
  caspase-3/7 activation: significant caspase-3/7 activation
[19]
  selectivity ratio at 48 h: 1.51
PC-3
  CC50: 301 nM
[20]
  selectivity ratio at 48 h: 11.5
RPMI-8226
  CC50: 39.7 nM
CEM cells [21]
  mitochondrial depolarization: significant mitochondrial depolarization
[22]
  selectivity ratio at 48 h: 9.68
MDA-MB-231
  CC50: 47 nM
CEM cells [23]
  PS externalization (Annexin V-FITC positive cells): significant PS externalization
[24]
  CC50 at 48 h: 120 nM
CEM
  CC20: 39.7 nM
[25]
  selectivity ratio at 48 h: 22.8
CEM cells [26]
  DNA fragmentation (sub G0/G1): induced DNA fragmentation

## O=C1C(=Cc2ccc(Cl)c(Cl)c2)CN(C(=O)C(Cl)Cl)CC1=Cc1ccc(Cl)c(Cl)c1 [compound 2610, 1-dichloroacetyl-3,5-bis(3,4-dichlorobenzylidene)-4-piperidone]
[3]
  caspase-3/7 activation: significant caspase-3/7 activation
COLO 205
  CC20: 1516.4 nM
COLO 205; [27]
  CC50: 3790 nM
COLO 205; COLO 205, 48 h
  CC50: 1660 nM
[4]
  selectivity ratio at 48 h: 0.12
COLO 205 cells [5]
  ROS accumulation: Significant ROS
[6]
  CC50 at 48 h: 200 nM
[7]
  selectivity ratio at 48 h: 1.66
  CC50 at 48 h: 120 nM
[8]
  selectivity ratio at 48 h: 5.55
HT-29
  CC50: 36 nM
MM1 S
  CC50: 26.1 nM
[9]
  selectivity ratio at 48 h: 7.66
PANC-1
  CC50: 414 nM
[10]
  selectivity ratio at 48 h: 0.48
U266
  CC50: 762 nM
[11]
  selectivity ratio at 48 h: 0.26
COLO 205 cells [12]
  mitochondrial depolarization: significant mitochondrial depolarization
[13]
  selectivity ratio at 48 h: 8.33
HL-60
  CC50: 24 nM
COLO 205 cells [14]
  DNA fragmentation (sub G0/G1): caused DNA fragmentation on both cell lines
  cell cycle profile: did not alter the cell cycle profile
RAMOS
  CC50: 36 nM
[15]
  selectivity ratio at 48 h: 5.55
MM1 R
  CC50: 9 nM
[16]
  selectivity ratio at 48 h: 22.2
CEM cells [17]
  ROS accumulation: Significant ROS
[2]
  accumulation of high molecular weight poly-ubiquitinated proteins (densitometry): 1.41 fold increase
COLO 205 cells [18]
  PS externalization (Annexin V-FITC positive cells): significant PS externalization
caspase-3/7 in CEM cells
  caspase-3/7 activation: significant caspase-3/7 activation
[19]
  selectivity ratio at 48 h: 0.44
PC-3
  CC50: 446 nM
[20]
  selectivity ratio at 48 h: 0.599
RPMI-8226
  CC50: 334 nM
CEM cells [21]
  mitochondrial depolarization: significant mitochondrial depolarization
[22]
  selectivity ratio at 48 h: 1.65
MDA-MB-231
  CC50: 121 nM
CEM cells [23]
  PS externalization (Annexin V-FITC positive cells): significant PS externalization
[24]
  CC50 at 48 h: 176 nM
CEM
  CC20: 37.2 nM
[25]
  selectivity ratio at 48 h: 6.66
CEM cells [26]
  DNA fragmentation (sub G0/G1): caused DNA fragmentation on both cell lines
